Data published in ChEMBL document CHEMBL1144355, “Synthesis and antibacterial activity of the 4-quinolone-3-carboxylic acid derivatives having a trifluoromethyl group as a novel N-1 substituent” (2005).
≈ marks a conversion by molar mass, not a printed value.

Experiments:
Type in all cases: functional
Escherichia coli = assay: In vitro antibacterial activity against Escherichia coli NIHJ JC-2
Procedure, shortened: (§1)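 MIC (μg/mL) determined by agar dilution on Mueller–Hinton agar. Plates were incubated at 35 °C for 18 h. MIC was taken as the lowest agent concentration that prevented visible growth.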

Staphylococcus aureus = assay: In vitro antibacterial activity against Staphylococcus aureus Smith; procedure, shortened: as §1
Pseudomonas aeruginosa = assay: In vitro antibacterial activity against Pseudomonas aeruginosa IID1210; procedure, shortened: as §1
Streptococcus pneumoniae = assay: In vitro antibacterial activity against Streptococcus pneumoniae type III; procedure, shortened: as §1

| Compound | MIC (Escherichia coli) [µg/mL] | MIC (Staphylococcus aureus) [µg/mL] | MIC (Pseudomonas aeruginosa) [µg/mL] | MIC (Streptococcus pneumoniae) [µg/mL] |
| --- | --- | --- | --- | --- |
| CN1CCN(c2cc3c(cc2F)c(=O)c(C(=O)O)cn3-c2ccc(F)cc2F)CC1 | 0.1 (≈ 0.24 µM) | 0.1 (≈ 0.24 µM) | 3.13 (≈ 7.5 µM) | 0.39 (≈ 0.934 µM) |
| NC1CCN(c2cc3c(cc2F)c(=O)c(C(=O)O)cn3C(F)(F)F)C1 (stereo unspecified) | 0.39 (≈ 1.09 µM) | 1.56 (≈ 4.34 µM) | > 12.5 | 12.5 (≈ 34.8 µM) |
| CCn1cc(C(=O)O)c(=O)c2cc(F)c(N3CCN(C)CC3)cc21 [PEFLOXACIN] | 0.025 (≈ 0.075 µM) | 0.2 (≈ 0.6 µM) | 1.56 (≈ 4.68 µM) | 3.13 (≈ 9.39 µM) |
| CN1CCN(c2cc3c(cc2F)c(=O)c(C(=O)O)cn3C2CC2)CC1 | ≤ 0.0063 | 0.1 (≈ 0.29 µM) | 0.78 (≈ 2.26 µM) | 0.39 (≈ 1.13 µM) |
| CCn1cc(C(=O)O)c(=O)c2cc(F)c(N3CCNCC3)cc21 [NORFLOXACIN] | 0.05 (≈ 0.157 µM) | 0.39 (≈ 1.22 µM) | 1.56 (≈ 4.89 µM) | 3.13 (≈ 9.8 µM) |
| CN1CCN(c2cc3c(cc2F)c(=O)c(C(=O)O)cn3C(F)(F)F)CC1.Cl | 0.05 | 0.78 | 6.25 | 3.13 |
| CN1CCN(c2cc3c(cc2F)c(=O)c(C(=O)O)cn3C(C)(C)C)CC1 | 0.025 (≈ 0.0692 µM) | 0.2 (≈ 0.553 µM) | 1.56 (≈ 4.32 µM) | 0.78 (≈ 2.16 µM) |
| CN1CCN(c2cc3c(cc2F)c(=O)c(C(=O)O)cn3CCF)CC1 | 0.0125 (≈ 0.0356 µM) | 0.2 (≈ 0.569 µM) | 1.56 (≈ 4.44 µM) | 1.56 (≈ 4.44 µM) |
| CN1CCN(c2cc3c(cc2F)c(=O)c(C(=O)O)cn3C)CC1 | 0.05 (≈ 0.157 µM) | 0.39 (≈ 1.22 µM) | 1.56 (≈ 4.89 µM) | 6.25 (≈ 19.6 µM) |
